Measured values published in ChEMBL document CHEMBL5104213, “Evaluation of the effect of a cell penetrating peptide (TAT) towards tailoring the targeting efficacy and tumor uptake of porphyrin” (RSC Med Chem, 2022).
Calls of active or inactive are those of the source. The calls are words filed in the database; no cut-off is given here.

Assays:
[1] = Drug uptake in tumor of iv dosed Swiss mouse infected with mouse HSDM1C1 cells administered with radiolabeled Gallium-68 measured after 30 mins; type: ADME, organism-based, Neoplasm; conditions: in vivo, 0.5 h
Summary of the method: (§1)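 Fibrosarcoma grown from ~10⁶ HSDM1C1 cells injected subcutaneously on the dorsum, used at ~1 cm tumour diameter; 20–25 g Swiss mice. ⁶⁸Ga-labelled, Sep-Pak-purified preparation (~100 μCi, 3.7 MBq, 150 μL, saline) given i.v. via tail vein. Killed by CO₂ at 30 or 60 min, n = 3; blood by cardiac puncture, organs excised, washed, weighed and counted by NaI(Tl); % IA per g.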

A549 [2] = test: Cytotoxicity against human A549 cells assessed as cell growth inhibition at 0.5 to 10 uM incubated for 24 hrs under dark condition by MTT assay; type: functional, cell-based; conditions: dose 0.5-10 µM, DDE = dose-dependent effect
Summary of the method: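 A549 in DMEM/10% FBS, 7 × 10³ cells/well seeded, overnight at 37 °C, 5% CO₂; treated at 0.5, 1, 2.5, 5, 10 μM without light, buffer control, n = 6. After 24 h, MTT added to a final 0.5 mg mL⁻¹ for 4 h; formazan dissolved in DMSO, A570 read with 660 nm reference; % dead cells calculated against vehicle control.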

[3] = Drug uptake in lung of iv dosed Swiss mouse infected with mouse HSDM1C1 cells administered with radiolabeled Gallium-68 measured after 60 mins; type: ADME, organism-based; conditions: in vivo, 1 h; summary of the method: as §1
[4] = Drug uptake in kidney of iv dosed Swiss mouse infected with mouse HSDM1C1 cells administered with radiolabeled Gallium-68 measured after 60 mins; type: ADME, organism-based; conditions: in vivo, 1 h; summary of the method: as §1
A549 [5] = test: Cytotoxicity against human A549 cells assessed as cell growth inhibition at 1 uM incubated for 24 hrs under light exposure by MTT assay; type: functional, cell-based
Summary of the method: (§2)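 A549 plated as for MTT, incubated with compound (0.5 or 1 μM) for 6 h, then irradiated by LED at 42 W m⁻² for 90 min (0.02 kJ cm⁻²). Cells then held 18 h at room temperature and assayed by MTT. Controls were light without compound and compound without light.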

[6] = Drug uptake in lung of iv dosed Swiss mouse infected with mouse HSDM1C1 cells administered with radiolabeled Gallium-68 measured after 30 mins; type: ADME, organism-based; conditions: in vivo, 0.5 h; summary of the method: as §1
[7] = Octanol-water partition coefficient, logP of the compound; type: physicochemical
Summary of the method: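 ⁶⁸Ga-labelled preparation (100 μL) added to octanol (1.0 mL) and water (900 μL), mixed, centrifuged 2500 rpm for 5 min. Aliquots of each layer counted by NaI(Tl); log P taken as log of organic/aqueous count ratio.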

[8] = Drug uptake in spleen of iv dosed Swiss mouse infected with mouse HSDM1C1 cells administered with radiolabeled Gallium-68 measured after 60 mins; type: ADME, organism-based; conditions: in vivo, 1 h; summary of the method: as §1
[9] = Drug uptake in blood of iv dosed Swiss mouse infected with mouse HSDM1C1 cells administered with radiolabeled Gallium-68 measured after 30 mins; type: ADME, organism-based; conditions: in vivo, 0.5 h; summary of the method: as §1
[10] = Drug uptake in blood of iv dosed Swiss mouse infected with mouse HSDM1C1 cells administered with radiolabeled Gallium-68 measured after 60 mins; type: ADME, organism-based; conditions: in vivo, 1 h; summary of the method: as §1
[11] = Drug uptake in liver of iv dosed Swiss mouse infected with mouse HSDM1C1 cells administered with radiolabeled Gallium-68 measured after 60 mins; type: ADME, organism-based; conditions: in vivo, 1 h; summary of the method: as §1
A549 [12] = test: Cytotoxicity against human A549 cells assessed as cell growth inhibition at 0.5 uM incubated for 24 hrs under light exposure by MTT assay; type: functional, cell-based; summary of the method: as §2
[13] = Drug uptake in spleen of iv dosed Swiss mouse infected with mouse HSDM1C1 cells administered with radiolabeled Gallium-68 measured after 30 mins; type: ADME, organism-based; conditions: in vivo, 0.5 h; summary of the method: as §1
[14] = Drug uptake in kidney of iv dosed Swiss mouse infected with mouse HSDM1C1 cells administered with radiolabeled Gallium-68 measured after 30 mins; type: ADME, organism-based; conditions: in vivo, 0.5 h; summary of the method: as §1
[15] = Drug uptake in tumor of iv dosed Swiss mouse infected with mouse HSDM1C1 cells administered with radiolabeled Gallium-68 measured after 60 mins; type: ADME, organism-based, Neoplasm; conditions: in vivo, 1 h; summary of the method: as §1
[16] = Drug uptake in liver of iv dosed Swiss mouse infected with mouse HSDM1C1 cells administered with radiolabeled Gallium-68 measured after 30 mins; type: ADME, organism-based; conditions: in vivo, 0.5 h; summary of the method: as §1
A549 [17] = test: Cytotoxicity against human A549 cells assessed as cell growth inhibition incubated for 24 hrs under light exposure by MTT assay; type: functional, cell-based; conditions: A549, 24 h
Summary of the method: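 Photocytotoxicity IC₅₀ determination in A549 cells: 6 h compound exposure at 0.1, 0.5, 1, 2.5, 5.0, 10.0, 20.0 μM, then LED light dose of 0.02 kJ cm⁻² and 18 h post-irradiation incubation before MTT read-out. % cell death plotted against log concentration (nM) to derive IC₅₀.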

For O=C(O)COc1ccc(-c2c3nc(c(-c4ccc(OCC(=O)O)cc4)c4ccc([nH]4)c(-c4ccc(OCC(=O)O)cc4)c4nc(c(-c5ccc(O)cc5)c5ccc2[nH]5)C=C4)C=C3)cc1, the Ct [1] was 2.53%, the Activity (A549 [2]) was “Dde” and the Ct [3] was 5.33%. The Ct [4] was 3.35%, the Activity (A549 [5]) was “Active” and the Ct [6] was 8.87%. For the same compound, the logP [7] was -1.54, the Ct [8] was 3.23% and the Ct [9] was 9.97%. The Ct [10] was 6.87%, the Ct [11] was 15.11% and the Activity (A549 [12]) was “Active”. For the same compound, the Ct [13] was 5.52%, the Ct [14] was 4.78% and the Ct [15] was 2.45%. It also gave a Ct [16] of 23.46% and an IC50 (A549 [17]) of 5.65 µM.
